In ChEMBL document CHEMBL4219253, “Positive Modulators of the N-Methyl-d-aspartate Receptor: Structure-Activity Relationship Study of Steroidal 3-Hemiesters” (J Med Chem, 2018) one finds Emax, Activity and EC50 data, which are given here for one compound.

Structures are written as SMILES. pEC50: −log10 of the molar value.

In test [1] the target is T1, Glutamate NMDA receptor; Grin1/Grin2b (Rattus norvegicus) (UniProt P35439+Q00960). The experiment in a line: Positive allosteric modulation of recombinant rat GluN1alpha/GluN2B receptor expressed in HEK293 cells assessed as potentiation of glutamate-induced current response at 1 to 100 uM at holding potential -60mV by whole cell voltage clamp method relative to control. The class given is cell-based. In short, it runs like this:
(§1)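 HEK293 cells transfected with GluN1-1a, the GluN2 subunit and GFP. Whole-cell voltage clamp at -60 mV, series resistance <10 MΩ, 80-90% compensation, room temperature (21–25 °C). Compound is co-applied with 1 µM glutamate by multibarrel fast perfusion (exchange ~10 ms). DMSO is held at 1% in all test and control solutions. Readout is % potentiation of the glutamate-evoked current.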

For test [2], the target named is T2, Ionotropic glutamate receptor NMDA 1/2D (Rattus norvegicus) (UniProt P35439+Q62645). The experiment in a line: Positive allosteric modulation of recombinant rat GluN1alpha/GluN2D receptor expressed in HEK293 cells assessed as potentiation of glutamate-induced current response at 1 to 30 uM at holding potential -60mV by whole cell voltage clamp method relative to control. Type of test: cell-based. A digest of the protocol: (§2)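 HEK293 cells transfected with GluN1-1a, GluN2A, 2B, 2C or 2D and GFP cDNA. Whole-cell voltage clamp at -60 mV, 21–25 °C, series resistance <10 MΩ compensated 80–90%. Compound co-applied with 1 µM glutamate by fast multibarrel perfusion. DMSO 1% in all solutions. […] At least four cells per point.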

The target of test [3] is T3, Glutamate NMDA receptor; Grin1/Grin2a (Rattus norvegicus) (UniProt P35439+Q00959). The experiment in a line: Positive allosteric modulation of recombinant rat GluN1alpha/GluN2A receptor expressed in HEK293 cells assessed as potentiation of glutamate-induced current response at 30 uM at holding potential -60mV by whole cell voltage clamp method relative to control. The class given is cell-based. In short, it runs like this: as §2

Test [4] concerns the target Glutamate NMDA receptor; Grin1/Grin2b (Rattus norvegicus, UniProt P35439+Q00960). The experiment in a line: Positive allosteric modulation of recombinant rat GluN1alpha/GluN2B receptor expressed in HEK293 cells assessed as potentiation of glutamate-induced current response at holding potential -60mV by whole cell voltage clamp method. Type of test: cell-based. A digest of the protocol: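 HEK293 cells transfected with GluN1-1a, GluN2A, 2B, 2C or 2D and GFP cDNA. Whole-cell voltage clamp at -60 mV, 21–25 °C, series resistance <10 MΩ compensated 80–90%. Compound co-applied with 1 µM glutamate by fast multibarrel perfusion. DMSO 1% in all solutions. At least four cells per point.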

The target in test [5] is Glutamate NMDA receptor; Grin1/Grin2c (Rattus norvegicus, UniProt P35439+Q00961). The experiment in a line: Positive allosteric modulation of recombinant rat GluN1alpha/GluN2C receptor expressed in HEK293 cells assessed as potentiation of glutamate-induced current response at holding potential -60mV by whole cell voltage clamp method. The class given is cell-based. A digest of the protocol: as §2

Test [6] concerns the target T3, Glutamate NMDA receptor; Grin1/Grin2a (Rattus norvegicus). The experiment in a line: Positive allosteric modulation of recombinant rat GluN1alpha/GluN2A receptor expressed in HEK293 cells assessed as potentiation of glutamate-induced current response at 1 to 30 uM at holding potential -60mV by whole cell voltage clamp method relative to control. The class given is cell-based. A digest of the protocol:
as §2

Test [7] concerns the target T1, Glutamate NMDA receptor; Grin1/Grin2b (Rattus norvegicus). The experiment in a line: Positive allosteric modulation of recombinant rat GluN1alpha/GluN2B receptor expressed in HEK293 cells assessed as potentiation of glutamate-induced current response at 30 uM at holding potential -60mV pretreated with cells followed by 1 mM glutamate addition by whole cell voltage clamp method relative to control. Type of test: cell-based. A digest of the protocol: (§3)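 HEK293 cells expressing GluN1-1a/GluN2B, whole-cell voltage clamp at -60 mV, 21–25 °C. Compound at 30 µM was given in one of three ways: co-applied with 1 µM glutamate, co-applied with 1 mM glutamate, or pre-applied before 1 mM glutamate. Delivery by fast perfusion, DMSO 1% throughout. Potentiation relative to the control glutamate response.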

Test [8] has the same target. The experiment in a line: Positive allosteric modulation of recombinant rat GluN1alpha/GluN2B receptor expressed in HEK293 cells assessed as potentiation of glutamate-induced current response at 30 uM at holding potential -60mV by whole cell voltage clamp method relative to control. Type of test: cell-based. In short, it runs like this:
as §2

Test [9] is filed under the species Rattus norvegicus. The experiment in a line: Positive allosteric modulation of AMPAR in rat hippocampal neuron assessed as potentiation of AMPA-induced current response at 30 uM in presence of cyclothiazide by whole cell voltage clamp method relative to control. In short, it runs like this:
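Cultured hippocampal neurons, whole-cell voltage clamp at -60 mV, room temperature (21–25 °C). AMPAR current evoked by 5 µM AMPA; bath also held 10 µM cyclothiazide, 50 µM D-AP5, 10 µM bicuculline, 0.5 µM TTX. Compound co-applied by fast multibarrel perfusion. DMSO 1% in all test and control solutions. Effect expressed relative to control response.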

In test [10] the target is T1, Glutamate NMDA receptor; Grin1/Grin2b (Rattus norvegicus). The experiment in a line: Positive allosteric modulation of recombinant rat GluN1alpha/GluN2B receptor expressed in HEK293 cells assessed as potentiation of glutamate-induced current response at 30 uM at holding potential -60mV cotreated with 1 mM glutamate by whole cell voltage clamp method relative to control. The class given is cell-based. In short, it runs like this: as §3

The target is the same in test [11]. The experiment in a line: Positive allosteric modulation of recombinant rat GluN1alpha/GluN2B receptor expressed in HEK293 cells assessed as potentiation of glutamate-induced current response at 30 uM at holding potential -60mV cotreated with 1 uM glutamate by whole cell voltage clamp method relative to control. The class given is cell-based. A digest of the protocol:
as §3

For test [12], the species on record is Rattus norvegicus. The experiment in a line: Positive allosteric modulation of GABAR in rat hippocampal neuron assessed as potentiation of GABA-induced current response at 30 uM in presence of cyclothiazide by whole cell voltage clamp method relative to control.
Test [13] concerns the target T4, Glutamate NMDA receptor; Grin1/Grin2c (Rattus norvegicus) (UniProt P35439+Q00961). The experiment in a line: Positive allosteric modulation of recombinant rat GluN1alpha/GluN2C receptor expressed in HEK293 cells assessed as potentiation of glutamate-induced current response at 30 uM at holding potential -60mV by whole cell voltage clamp method relative to control. The class given is cell-based. In short, it runs like this: as §2

For test [14], the target named is T1, Glutamate NMDA receptor; Grin1/Grin2b (Rattus norvegicus). The experiment in a line: Positive allosteric modulation of recombinant rat GluN1alpha/GluN2B receptor expressed in HEK293 cells assessed as potentiation of glutamate-induced current response at 1 to 30 uM at holding potential -60mV by whole cell voltage clamp method relative to control. The class given is cell-based. A digest of the protocol: as §2

Test [15] has as its target Ionotropic glutamate receptor NMDA 1/2D (Rattus norvegicus, UniProt P35439+Q62645). The experiment in a line: Positive allosteric modulation of recombinant rat GluN1alpha/GluN2D receptor expressed in HEK293 cells assessed as potentiation of glutamate-induced current response at holding potential -60mV by whole cell voltage clamp method. The class given is cell-based. In short, it runs like this: as §2

Test [16] has as its target Glutamate NMDA receptor; Grin1/Grin2a (Rattus norvegicus, UniProt P35439+Q00959). The experiment in a line: Positive allosteric modulation of recombinant rat GluN1alpha/GluN2A receptor expressed in HEK293 cells assessed as potentiation of glutamate-induced current response at holding potential -60mV by whole cell voltage clamp method. The class given is cell-based. In short, it runs like this: as §2

Test [17] concerns the target T1, Glutamate NMDA receptor; Grin1/Grin2b (Rattus norvegicus). The experiment in a line: Positive allosteric modulation of recombinant rat GluN1alpha/GluN2B receptor expressed in HEK293 cells assessed as potentiation of glutamate-induced current response at 100 uM at holding potential -60mV by whole cell voltage clamp method relative to control. Type of test: cell-based. A digest of the protocol:
as §1

Test [18] concerns the target T4, Glutamate NMDA receptor; Grin1/Grin2c (Rattus norvegicus). The experiment in a line: Positive allosteric modulation of recombinant rat GluN1alpha/GluN2C receptor expressed in HEK293 cells assessed as potentiation of glutamate-induced current response at 1 to 30 uM at holding potential -60mV by whole cell voltage clamp method relative to control. The class given is cell-based. A digest of the protocol:
as §2

The target in test [19] is T2, Ionotropic glutamate receptor NMDA 1/2D (Rattus norvegicus). The experiment in a line: Positive allosteric modulation of recombinant rat GluN1alpha/GluN2D receptor expressed in HEK293 cells assessed as potentiation of glutamate-induced current response at 30 uM at holding potential -60mV by whole cell voltage clamp method relative to control. Type of test: cell-based. A digest of the protocol:
as §2

Test [20] concerns the target Glutamate NMDA receptor (Rattus norvegicus) (UniProt P35439+Q00959+Q00960+Q00961+Q62645+Q8VHN2+Q9R1M7). The experiment in a line: Positive allosteric modulation of NMDAR in rat hippocampal neuron assessed as potentiation of NMDA-induced current response at 30 uM by whole cell voltage clamp method relative to control. In short, it runs like this: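 Native NMDARs in cultured hippocampal neurons, whole-cell voltage clamp at -60 mV, 21–25 °C. Bath also held 10 µM CNQX, 10 µM bicuculline, 0.5 µM TTX. Compound co-applied with 1 µM glutamate by fast perfusion (~10 ms exchange). DMSO 1% throughout. Potentiation relative to control glutamate response.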

In the case of `CC(=O)[C@H]1CC[C@H]2[C@@H]3CC=C4C[C@@H](OC(=O)CCCCC(=O)O)CC[C@]4(C)[C@H]3CC[C@]12C`, the Emax is 151% in [1]; 115% in test [2]; 203% in test [6]; 157% in test [14]; 145% in test [18]. For the same compound, the Activity in test [3] was 192%; in test [7], 134%; in test [8], 137%; in test [9] it was -7%; in test [10] it was 75%; in test [11], 136%. Also, the Activity is -90% in test [12]; 118% in [13]; 614% in [17]; 88% in [19]; 138% in test [20]. Moreover, the pEC50 was 5.04 to 5.07 in test [4], 4.98 in test [5], 4.89 in test [15] and 5.05 in test [16].

What is called Emax is the greatest response seen or fitted, relative to the assay's reference. Broadly, the pEC50 is −log10 of the EC50, conventionally taken in molar units.
